pIC50: −log10 of the molar value.
How the values were obtained:
[1] = biological target: T1, OgOGA (Oceanicola granulosus OGA) (Oceanicola granulosus, UniProt Q2CEE3); assay: Inhibition of OgOGA by OGA inhibitors, 4MU-GlcNAc substrate; type: biochemical
In short: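 OgOGA was a GST fusion expressed in E. coli and purified by affinity, anion-exchange and size-exclusion steps. Activity was measured in 25 mM Tris/HCl pH 7.5 with 0.1 mg/ml BSA and 2% DMSO at 37 °C. 4MU-GlcNAc was used at its Km for 20 min, with fluorescence read at ex 360/em 460 nm. Run in triplicate.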

[2] = biological target: T1, OgOGA (Oceanicola granulosus OGA); assay: Enzymatic deglycosylation of glycopeptide monitored by LC-MS; type: biochemical; conditions: detected by LC-MS; 785 Da to 582 Da
In short: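 OgOGA expressed in E. coli as a GST fusion from a gene cloned from genomic DNA, then purified by affinity, anion-exchange and size-exclusion chromatography. Glycopeptide loss of GlcNAc followed by LC–MS: reversed-phase C18 HPLC with diode-array UV detection, coupled to a high-resolution TOF mass spectrometer.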

T1 sequence (Q2CEE3 whole entry, the tested form may be a part): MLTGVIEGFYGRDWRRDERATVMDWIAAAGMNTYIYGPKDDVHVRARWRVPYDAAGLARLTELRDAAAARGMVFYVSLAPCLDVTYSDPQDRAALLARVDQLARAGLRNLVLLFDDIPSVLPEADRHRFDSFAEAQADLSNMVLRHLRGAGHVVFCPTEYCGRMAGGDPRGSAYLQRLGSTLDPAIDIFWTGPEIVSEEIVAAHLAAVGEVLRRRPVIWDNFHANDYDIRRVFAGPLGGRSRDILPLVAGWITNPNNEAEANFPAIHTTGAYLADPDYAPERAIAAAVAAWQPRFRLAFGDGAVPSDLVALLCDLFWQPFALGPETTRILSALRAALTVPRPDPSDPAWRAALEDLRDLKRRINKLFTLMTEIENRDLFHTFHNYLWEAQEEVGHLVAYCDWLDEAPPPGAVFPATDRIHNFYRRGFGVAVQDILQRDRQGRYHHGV

Row | Compound | pIC50 [1] | Deglycosylation of glycopeptide by OgOGA [2]
1 | CC(=O)N[C@H]1/C(=N/OC(=O)Nc2ccccc2)O[C@H](CO)[C@@H](O)[C@@H]1O [PUGNAc, O-(2-acetamido-2-deoxy-D-glucopyranosylidene)amino-N-phenylcarbamate] | 4.96 | –
2 | Ac-VAHS(-β-O-GlcNAc)GA-NH2 | – | quantitatively deglycosylate

Source: paper PMC2973230 (Biochemical Journal, 2010)
